Six compounds from ChEMBL document CHEMBL1949561, “Synthesis and triplex-forming ability of oligonucleotides bearing 1-substituted 1H-1,2,3-triazole nucleobases” (Bioorg Med Chem, 2011) can be followed below.

Common to all, as to type: nucleic-acid assay
Assay [1] has as its system Nucleic Acid. The assay is described as follows: Binding affinity to 5'-GCTAAAAAGAAAGAGAGATCG-3'/5'- CGATCTCTCTTTCTTTTTAGC-3' double stranded DNA assessed as melting temperature at 1.5 uM in sodium phosphate buffer at pH 7 by UV spectrophotometric analysis. In a few lines: (§1)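 UV melting of triplexes between each modified TFO and the 21-bp duplex target, in 7 mM sodium phosphate buffer (pH 7.0), 140 mM KCl and 10 mM MgCl₂. Each oligonucleotide at 1.5 µM final. Absorbance followed at 260 nm from 5 °C to 85 °C, scanned at 0.5 °C/min, to give Tm.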

In assay [2] the test system is Nucleic Acid. The assay can be described thus: Binding affinity to 5'-GCTAAAAAGACAGAGAGATCG-3'/5'- CGATCTCTCTGTCTTTTTAGC-3' double stranded DNA assessed as melting temperature at 1.9 uM in sodium cacodylate buffer at pH 6.8 by UV spectrophotometric analysis. In a few lines: (§2)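 Each oligonucleotide at 1.9 µM final. Absorbance at 260 nm recorded from 5 °C to 85 °C at 0.5 °C/min; Tm taken from the melting profile.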

The test system of assay [3] is Nucleic Acid. The assay is described as follows: Binding affinity to 5'-GCTAAAAAGAAAGAGAGATCG-3'/5'- CGATCTCTCTTTCTTTTTAGC-3' double stranded DNA assessed as melting temperature at 1.9 uM in sodium cacodylate buffer at pH 6.8 by UV spectrophotometric analysis. In a few lines:
as §2

Assay [4] concerns Nucleic Acid. The assay is described as follows: Binding affinity to 5'-GCTAAAAAGATAGAGAGATCG-3'/5'- CGATCTCTCTATCTTTTTAGC-3' double stranded DNA assessed as melting temperature at 1.5 uM in sodium phosphate buffer at pH 7 by UV spectrophotometric analysis. In a few lines:
as §1

In assay [5] the test system is Nucleic Acid. The assay can be described thus: Binding affinity to 5'-GCTAAAAAGAGAGAGAGATCG-3'/5'- CGATCTCTCTCTCTTTTTAGC-3' double stranded DNA assessed as melting temperature at 1.9 uM in sodium cacodylate buffer at pH 6.8 by UV spectrophotometric analysis. In a few lines:
as §2

In assay [6] the test system is Nucleic Acid. The assay is described as follows: Binding affinity to 5'-GCTAAAAAGATAGAGAGATCG-3'/5'- CGATCTCTCTATCTTTTTAGC-3' double stranded DNA assessed as melting temperature at 1.9 uM in sodium cacodylate buffer at pH 6.8 by UV spectrophotometric analysis. In a few lines:
as §2

Assay [7] relates to Nucleic Acid. The assay can be described thus: Binding affinity to 5'-GCTAAAAAGAGAGAGAGATCG-3'/5'- CGATCTCTCTCTCTTTTTAGC-3' double stranded DNA assessed as melting temperature at 1.5 uM in sodium phosphate buffer at pH 7 by UV spectrophotometric analysis. In a few lines: as §1
The subject of assay [8] is Nucleic Acid. The assay is described as follows: Binding affinity to5'-GCTAAAAAGACAGAGAGATCG-3'/5'- CGATCTCTCTGTCTTTTTAGC-3' double stranded DNA assessed as melting temperature at 1.5 uM in sodium phosphate buffer at pH 7 by UV spectrophotometric analysis. In a few lines: as §1
For assay [9], the system named is Nucleic Acid. The assay can be described thus: Binding affinity to 5'-GCTAAAAAGACAGAGAGATCG-3'/5'- CGATCTCTCTGTCTTTTTAGC-3' double stranded DNA assessed as change in melting temperature at 1.5 uM in sodium phosphate buffer at pH 7 by UV spectrophotometric analysis.

As for `Cc1cn([C@H]2C[C@H](OP(=O)(O)OC[C@H]3O[C@@H](n4cc(C)c(=O)[nH]c4=O)C[C@@H]3OP(=O)(O)OC[C@H]3O[C@@H](n4cc(C)c(N)nc4=O)C[C@@H]3OP(=O)(O)OC[C@H]3O[C@@H](n4cc(C)c(=O)[nH]c4=O)C[C@@H]3OP(=O)(O)OC[C@H]3O[C@@H](n4cc(C)c(N)nc4=O)C[C@@H]3OP(=O)(O)OC[C@H]3O[C@@H](n4cc(C)c(=O)[nH]c4=O)C[C@@H]3OP(=O)(O)OC[C@H]3O[C@@H](n4cc(C)c(=O)[nH]c4=O)C[C@@H]3OP(=O)(O)OC[C@H]3O[C@@H](n4cc(C)c(=O)[nH]c4=O)C[C@@H]3OP(=O)(O)OC[C@H]3O[C@@H](n4cc(C)c(N)nc4=O)C[C@@H]3OP(=O)(O)OC[C@H]3O[C@@H](n4cc(C)c(=O)[nH]c4=O)C[C@@H]3OP(=O)(O)OC[C@H]3O[C@@H](n4cc(C)c(=O)[nH]c4=O)C[C@@H]3OP(=O)(O)OC[C@H]3O[C@@H](n4cc(C)c(=O)[nH]c4=O)C[C@@H]3OP(=O)(O)OC[C@H]3O[C@@H](n4cc(C)c(=O)[nH]c4=O)C[C@@H]3OP(=O)(O)OC[C@H]3O[C@@H](n4cc(C)c(=O)[nH]c4=O)C[C@@H]3O)[C@@H](COP(=O)(O)O[C@H]3C[C@H](n4cc(C)c(=O)[nH]c4=O)O[C@@H]3CO)O2)c(=O)nc1N`, the Tm is 44 °C in assay [1]; 28 °C in assay [2]; 45 °C in [3]; 17 °C in [4]; 22 °C in assay [5]; 21 °C in assay [6]. Also, the Tm turned out to be 20 °C in assay [7] and 25 °C in assay [8].

As usually defined, the ΔTm is the change in melting temperature against a reference sample. For the compound `Cc1cn([C@H]2C[C@H](OP(=O)(O)OC[C@H]3O[C@@H](n4cc(C)c(=O)[nH]c4=O)C[C@@H]3OP(=O)(O)OC[C@H]3O[C@@H](n4cc(C)c(N)nc4=O)C[C@@H]3OP(=O)(O)OC[C@H]3O[C@@H](n4cc(C)c(=O)[nH]c4=O)C[C@@H]3OP(=O)(O)OC[C@H]3O[C@@H](n4cc(C)c(N)nc4=O)C[C@@H]3OP(=O)(O)OC[C@H]3O[C@@H](n4cc(C)c(=O)[nH]c4=O)C[C@@H]3OP(=O)(O)OC[C@H]3O[C@@H](c4cn(-c5ccc(C(=O)O)cc5)nn4)C[C@@H]3OP(=O)(O)OC[C@H]3O[C@@H](n4cc(C)c(=O)[nH]c4=O)C[C@@H]3OP(=O)(O)OC[C@H]3O[C@@H](n4cc(C)c(N)nc4=O)C[C@@H]3OP(=O)(O)OC[C@H]3O[C@@H](n4cc(C)c(=O)[nH]c4=O)C[C@@H]3OP(=O)(O)OC[C@H]3O[C@@H](n4cc(C)c(=O)[nH]c4=O)C[C@@H]3OP(=O)(O)OC[C@H]3O[C@@H](n4cc(C)c(=O)[nH]c4=O)C[C@@H]3OP(=O)(O)OC[C@H]3O[C@@H](n4cc(C)c(=O)[nH]c4=O)C[C@@H]3OP(=O)(O)OC[C@H]3O[C@@H](n4cc(C)c(=O)[nH]c4=O)C[C@@H]3O)[C@@H](COP(=O)(O)O[C@H]3C[C@H](n4cc(C)c(=O)[nH]c4=O)O[C@@H]3CO)O2)c(=O)nc1N`, the Tm in assay [1] was < 10 °C; in [4], < 10 °C; in assay [7], < 10 °C; in assay [8], 21 °C. Also, in assay [9], the ΔTm was determined as 11 °C.

In the case of `Cc1cn([C@H]2C[C@H](OP(=O)(O)OC[C@H]3O[C@@H](n4cc(C)c(=O)[nH]c4=O)C[C@@H]3OP(=O)(O)OC[C@H]3O[C@@H](n4cc(C)c(N)nc4=O)C[C@@H]3OP(=O)(O)OC[C@H]3O[C@@H](n4cc(C)c(=O)[nH]c4=O)C[C@@H]3OP(=O)(O)OC[C@H]3O[C@@H](n4cc(C)c(N)nc4=O)C[C@@H]3OP(=O)(O)OC[C@H]3O[C@@H](n4cc(C)c(=O)[nH]c4=O)C[C@@H]3OP(=O)(O)OC[C@H]3O[C@@H](c4cn(-c5ccccc5O)nn4)C[C@@H]3OP(=O)(O)OC[C@H]3O[C@@H](n4cc(C)c(=O)[nH]c4=O)C[C@@H]3OP(=O)(O)OC[C@H]3O[C@@H](n4cc(C)c(N)nc4=O)C[C@@H]3OP(=O)(O)OC[C@H]3O[C@@H](n4cc(C)c(=O)[nH]c4=O)C[C@@H]3OP(=O)(O)OC[C@H]3O[C@@H](n4cc(C)c(=O)[nH]c4=O)C[C@@H]3OP(=O)(O)OC[C@H]3O[C@@H](n4cc(C)c(=O)[nH]c4=O)C[C@@H]3OP(=O)(O)OC[C@H]3O[C@@H](n4cc(C)c(=O)[nH]c4=O)C[C@@H]3OP(=O)(O)OC[C@H]3O[C@@H](n4cc(C)c(=O)[nH]c4=O)C[C@@H]3O)[C@@H](COP(=O)(O)O[C@H]3C[C@H](n4cc(C)c(=O)[nH]c4=O)O[C@@H]3CO)O2)c(=O)nc1N`, the Tm in [1] is 17 °C; in assay [4], 15 °C; in assay [7], < 10 °C; in [8], 25 °C.

On to `CC(=O)NCCn1cc([C@H]2C[C@H](OP(=O)(O)OC[C@H]3O[C@@H](n4cc(C)c(=O)[nH]c4=O)C[C@@H]3OP(=O)(O)OC[C@H]3O[C@@H](n4cc(C)c(N)nc4=O)C[C@@H]3OP(=O)(O)OC[C@H]3O[C@@H](n4cc(C)c(=O)[nH]c4=O)C[C@@H]3OP(=O)(O)OC[C@H]3O[C@@H](n4cc(C)c(=O)[nH]c4=O)C[C@@H]3OP(=O)(O)OC[C@H]3O[C@@H](n4cc(C)c(=O)[nH]c4=O)C[C@@H]3OP(=O)(O)OC[C@H]3O[C@@H](n4cc(C)c(=O)[nH]c4=O)C[C@@H]3OP(=O)(O)OC[C@H]3O[C@@H](n4cc(C)c(=O)[nH]c4=O)C[C@@H]3O)[C@@H](COP(=O)(O)O[C@H]3C[C@H](n4cc(C)c(=O)[nH]c4=O)O[C@@H]3COP(=O)(O)O[C@H]3C[C@H](n4cc(C)c(N)nc4=O)O[C@@H]3COP(=O)(O)O[C@H]3C[C@H](n4cc(C)c(=O)[nH]c4=O)O[C@@H]3COP(=O)(O)O[C@H]3C[C@H](n4cc(C)c(N)nc4=O)O[C@@H]3COP(=O)(O)O[C@H]3C[C@H](n4cc(C)c(=O)[nH]c4=O)O[C@@H]3COP(=O)(O)O[C@H]3C[C@H](n4cc(C)c(N)nc4=O)O[C@@H]3COP(=O)(O)O[C@H]3C[C@H](n4cc(C)c(=O)[nH]c4=O)O[C@@H]3CO)O2)nn1`, for which the Tm in assay [1] is 14 °C; in assay [4] it was 14 °C; in assay [7], < 10 °C; in [8] it was 20 °C.

As to `CCOC(=O)Cn1cc([C@H]2C[C@H](OP(=O)(O)OC[C@H]3O[C@@H](n4cc(C)c(=O)[nH]c4=O)C[C@@H]3OP(=O)(O)OC[C@H]3O[C@@H](n4cc(C)c(N)nc4=O)C[C@@H]3OP(=O)(O)OC[C@H]3O[C@@H](n4cc(C)c(=O)[nH]c4=O)C[C@@H]3OP(=O)(O)OC[C@H]3O[C@@H](n4cc(C)c(=O)[nH]c4=O)C[C@@H]3OP(=O)(O)OC[C@H]3O[C@@H](n4cc(C)c(=O)[nH]c4=O)C[C@@H]3OP(=O)(O)OC[C@H]3O[C@@H](n4cc(C)c(=O)[nH]c4=O)C[C@@H]3OP(=O)(O)OC[C@H]3O[C@@H](n4cc(C)c(=O)[nH]c4=O)C[C@@H]3O)[C@@H](COP(=O)(O)O[C@H]3C[C@H](n4cc(C)c(=O)[nH]c4=O)O[C@@H]3COP(=O)(O)O[C@H]3C[C@H](n4cc(C)c(N)nc4=O)O[C@@H]3COP(=O)(O)O[C@H]3C[C@H](n4cc(C)c(=O)[nH]c4=O)O[C@@H]3COP(=O)(O)O[C@H]3C[C@H](n4cc(C)c(N)nc4=O)O[C@@H]3COP(=O)(O)O[C@H]3C[C@H](n4cc(C)c(=O)[nH]c4=O)O[C@@H]3COP(=O)(O)O[C@H]3C[C@H](n4cc(C)c(N)nc4=O)O[C@@H]3COP(=O)(O)O[C@H]3C[C@H](n4cc(C)c(=O)[nH]c4=O)O[C@@H]3CO)O2)nn1`, the Tm was < 10 °C in assay [1], 14 °C in [4], 12 °C in assay [7] and 20 °C in [8].

For the compound `Cc1cn([C@H]2C[C@H](OP(=O)(O)OC[C@H]3O[C@@H](n4cc(C)c(=O)[nH]c4=O)C[C@@H]3OP(=O)(O)OC[C@H]3O[C@@H](n4cc(C)c(N)nc4=O)C[C@@H]3OP(=O)(O)OC[C@H]3O[C@@H](n4cc(C)c(=O)[nH]c4=O)C[C@@H]3OP(=O)(O)OC[C@H]3O[C@@H](n4cc(C)c(N)nc4=O)C[C@@H]3OP(=O)(O)OC[C@H]3O[C@@H](n4cc(C)c(=O)[nH]c4=O)C[C@@H]3OP(=O)(O)OC[C@H]3O[C@@H](c4cn(-c5cccc(CO)c5)nn4)C[C@@H]3OP(=O)(O)OC[C@H]3O[C@@H](n4cc(C)c(=O)[nH]c4=O)C[C@@H]3OP(=O)(O)OC[C@H]3O[C@@H](n4cc(C)c(N)nc4=O)C[C@@H]3OP(=O)(O)OC[C@H]3O[C@@H](n4cc(C)c(=O)[nH]c4=O)C[C@@H]3OP(=O)(O)OC[C@H]3O[C@@H](n4cc(C)c(=O)[nH]c4=O)C[C@@H]3OP(=O)(O)OC[C@H]3O[C@@H](n4cc(C)c(=O)[nH]c4=O)C[C@@H]3OP(=O)(O)OC[C@H]3O[C@@H](n4cc(C)c(=O)[nH]c4=O)C[C@@H]3OP(=O)(O)OC[C@H]3O[C@@H](n4cc(C)c(=O)[nH]c4=O)C[C@@H]3O)[C@@H](COP(=O)(O)O[C@H]3C[C@H](n4cc(C)c(=O)[nH]c4=O)O[C@@H]3CO)O2)c(=O)nc1N`, the Tm in assay [1] was < 10 °C; in assay [4] it was 14 °C; in [7], < 10 °C; in assay [8], 23 °C.
